Measured values taken from ChEMBL document CHEMBL1148703, “Synthesis and antiviral evaluation of 6-(alkyl-heteroaryl)furo[2,3-d]pyrimidin-2(3H)-one nucleosides and analogues with ethynyl, ethenyl, and ethyl spacers at C6 of the furopyrimidine core” (J Med Chem, 2007).
Each block holds one compound with its values, some of them ahead of it.

Tests used:
[1] = system: Human betaherpesvirus 5; experiment: Antiviral activity against HCMV AD169 in HEL cells assessed as reduction of virus plaque formation after 7 days; assay type: functional, organism-based; conditions: Human betaherpesvirus 5, AD169, HEL, 168 h
In short: (§1)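 Confluent HEL fibroblasts were infected with HCMV at 100 pfu per well. After 2 h the residual virus was removed and medium with a range of compound concentrations was added (duplicate). Cells were incubated 7 days at 37 °C, then fixed with ethanol and stained with Giemsa. Virus-induced cytopathicity was scored microscopically, and EC50 was read from graphic plots of % cytopathicity versus concentration.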

[2] = system: Human alphaherpesvirus 3; experiment: Antiviral activity against thymidine kinase deficient VZV YS/R in HEL cells assessed as reduction of virus plaque formation after 5 days; assay type: functional, organism-based; conditions: Human alphaherpesvirus 3, YS/R, 120 h
[3] = system: Human alphaherpesvirus 3; experiment: Antiviral activity against thymidine kinase deficient VZV 07/1 in HEL cells assessed as reduction of virus plaque formation after 5 days; assay type: functional, organism-based; conditions: Human alphaherpesvirus 3, 07/1, HEL, 120 h
[4] = system: Human alphaherpesvirus 3; experiment: Antiviral activity against TK+ VZV OKA in HEL cells assessed as reduction of virus plaque formation after 5 days; assay type: functional, organism-based; conditions: Human alphaherpesvirus 3, OKA, 120 h
[5] = system: Human alphaherpesvirus 3; experiment: Antiviral activity against TK+ VZV YS in HEL cells assessed as reduction of virus plaque formation after 5 days; assay type: functional, organism-based; conditions: Human alphaherpesvirus 3, YS, 120 h
[6] = target: T1, Thymidine kinase (Varicella-zoster virus (strain Dumas) (HHV-3) (Human herpesvirus 3), UniProt P09250); experiment: Inhibition of VZV thymidine kinase; parameters: species or system Human alphaherpesvirus 3
T1 sequence (P09250 whole entry): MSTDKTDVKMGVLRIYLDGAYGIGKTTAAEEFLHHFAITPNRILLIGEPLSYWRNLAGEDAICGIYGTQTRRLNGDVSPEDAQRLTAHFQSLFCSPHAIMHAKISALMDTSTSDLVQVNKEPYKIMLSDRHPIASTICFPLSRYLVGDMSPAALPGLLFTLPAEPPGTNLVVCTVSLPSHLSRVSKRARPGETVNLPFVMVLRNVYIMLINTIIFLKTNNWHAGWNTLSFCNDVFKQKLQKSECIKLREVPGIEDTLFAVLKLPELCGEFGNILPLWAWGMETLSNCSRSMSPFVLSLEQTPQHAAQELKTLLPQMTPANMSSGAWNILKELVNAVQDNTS
In short: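 VZV TK enzyme assay in 50 mM Tris-HCl pH 8.0 with 2.5 mM MgCl2, 10 mM DTT, 2.5 mM ATP, 10 mM NaF, 1.0 mg/mL BSA and 1 µM [CH3-3H]dThd (0.1 µCi). Run 30 min at 37 °C, spotted on DE-81 discs, washed, radioactivity counted.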

[7] = Cytotoxicity against HEL cells after 3 days; assay type: cell-based; conditions: human
In short: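 HEL cells were seeded at 5 × 10^3 cells/well and allowed to grow for 24 h. Medium containing graded compound concentrations was then added, followed by 3 days at 37 °C. Cell number was counted with a Coulter counter.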

[8] = Cytotoxicity against HEL cells assessed as alteration in cell morphology after 3 days; assay type: cell-based; conditions: human
[9] = system: Human betaherpesvirus 5; experiment: Antiviral activity against HCMV Davis in HEL cells assessed as reduction of virus plaque formation after 7 days; assay type: functional, organism-based; conditions: Human betaherpesvirus 5, Davis, 168 h; in short: as §1

SMILES: CCCCCCCCCCc1cc2cn([C@H]3C[C@H](O)[C@@H](CO)O3)c(=O)nc2o1
- EC50 [1]: > 130 µM
- EC50 [2]: > 51 µM
- EC50 [3]: > 51 µM
- EC50 [4]: 0.094 µM
- EC50 [5]: 0.066 µM
- IC50 [6]: ≥ 500 µM
- CC50 at 72 h [7]: > 510 µM
- MCC at 72 h [8]: ≥ 130 µM
- EC50 [9]: 64 µM

SMILES: CCCc1ccc(CCc2cc3cn([C@H]4C[C@H](O)[C@@H](CO)O4)c(=O)nc3o2)cc1
- EC50 [1]: > 130 µM
- EC50 [2]: > 130 µM
- EC50 [3]: > 50 µM
- EC50 [4]: > 130 µM
- EC50 [5]: ≥ 50 µM
- IC50 [6]: > 500 µM
- CC50 at 72 h [7]: > 130 µM
- MCC at 72 h [8]: ≥ 130 µM
- EC50 [9]: > 130 µM

SMILES: CCCCCc1cnc(-c2cc3cn([C@H]4C[C@H](O)[C@@H](CO)O4)c(=O)nc3o2)nc1
- EC50 [1]: > 100 µM
- EC50 [2]: > 100 µM
- EC50 [3]: > 100 µM
- EC50 [4]: 1.9 µM
- EC50 [5]: 2 µM
- IC50 [6]: 24 µM
- CC50 at 72 h [7]: > 50 µM
- MCC at 72 h [8]: > 100 µM
- EC50 [9]: > 100 µM

SMILES: CCCCCCc1cnc(-c2cc3cn([C@H]4C[C@H](O)[C@@H](CO)O4)c(=O)nc3o2)nc1
- EC50 [1]: > 100 µM
- EC50 [2]: > 100 µM
- EC50 [3]: > 100 µM
- EC50 [4]: 0.63 µM
- EC50 [5]: 0.71 µM
- IC50 [6]: 15 µM
- CC50 at 72 h [7]: > 50 µM
- MCC at 72 h [8]: > 100 µM
- EC50 [9]: > 100 µM

SMILES: CCCCc1ccc(-c2cc3cn([C@H]4C[C@H](O)[C@@H](CO)O4)c(=O)nc3o2)nc1
- EC50 [1]: > 100 µM
- EC50 [2]: > 100 µM
- EC50 [3]: > 100 µM
- EC50 [4]: 0.23 µM
- EC50 [5]: 0.36 µM
- IC50 [6]: 34 µM
- CC50 at 72 h [7]: > 50 µM
- MCC at 72 h [8]: > 100 µM
- EC50 [9]: > 100 µM

SMILES: CCCCCCc1ccc(-c2cc3cn([C@H]4C[C@H](O)[C@@H](CO)O4)c(=O)nc3o2)nc1
- EC50 [1]: > 100 µM
- EC50 [2]: 70 µM
- EC50 [3]: > 100 µM
- EC50 [4]: 0.06 µM
- EC50 [5]: 0.045 µM
- IC50 [6]: 3.7 µM
- CC50 at 72 h [7]: > 50 µM
- MCC at 72 h [8]: > 100 µM
- EC50 [9]: > 100 µM

SMILES: CCCCCCc1ccc(-c2cc3cn([C@H]4C[C@H](O)[C@@H](CO)O4)c(=O)nc3o2)cn1
- EC50 [1]: > 20 µM
- EC50 [2]: > 20 µM
- EC50 [3]: > 20 µM
- EC50 [4]: 0.14 µM
- EC50 [5]: 0.09 µM
- IC50 [6]: 30 µM
- CC50 at 72 h [7]: > 50 µM
- MCC at 72 h [8]: 100 µM
- EC50 [9]: > 20 µM

- EC50 [1]: > 560 µM
- EC50 [3]: > 560 µM
- EC50 [4]: 380 µM
- EC50 [9]: > 560 µM
SMILES: O=c1nc2oc(CCc3ccccc3)cc2cn1[C@H]1C[C@H](O)[C@@H](CO)O1
- CC50 at 72 h [7]: > 560 µM
- MCC at 72 h [8]: > 560 µM

SMILES: Nc1nc2c(ncn2COC(CO)CO)c(=O)[nH]1 [GANCICLOVIR]
- EC50 [5]: 2.3 µM
- CC50 at 72 h [7]: > 200 µM
- MCC at 72 h [8]: > 200 µM
- EC50 [9]: 8.7 µM

- EC50 [1]: 15 µM
- EC50 [2]: > 50 µM
- EC50 [3]: > 50 µM
- EC50 [4]: 41 µM
- EC50 [5]: 27 µM
- EC50 [9]: 8.7 µM
SMILES: CCCc1ccc(C#Cc2cc3cn([C@H]4C[C@H](O)[C@@H](CO)O4)c(=O)nc3o2)cc1
- CC50 at 72 h [7]: > 120 µM
- MCC at 72 h [8]: 87 µM

- EC50 [1]: > 120 µM
- EC50 [3]: > 120 µM
- EC50 [4]: 18 µM
- EC50 [9]: > 120 µM
SMILES: CCCCCc1ccc(CCc2cc3cn([C@H]4C[C@H](O)[C@@H](CO)O4)c(=O)nc3o2)cc1
- CC50 at 72 h [7]: > 470 µM
- MCC at 72 h [8]: ≥ 470 µM

SMILES: CCCCCCCC/C=C/c1cc2cn([C@H]3C[C@H](O)[C@@H](CO)O3)c(=O)nc2o1
- EC50 [1]: 22 µM
- EC50 [2]: 26 µM
- EC50 [3]: > 48 µM
- EC50 [4]: 1.2 µM
- EC50 [5]: 0.72 µM
- IC50 [6]: 65 µM
- CC50 at 72 h [7]: 230 µM
- MCC at 72 h [8]: ≥ 120 µM
- EC50 [9]: 8.4 µM

SMILES: CCCC#Cc1ccc(-c2cc3cn([C@H]4C[C@H](O)[C@@H](CO)O4)c(=O)nc3o2)cn1
- EC50 [1]: > 20 µM
- EC50 [2]: > 20 µM
- EC50 [3]: > 20 µM
- EC50 [4]: 0.09 µM
- EC50 [5]: 0.06 µM
- IC50 [6]: 2.9 µM
- CC50 at 72 h [7]: > 50 µM
- MCC at 72 h [8]: ≥ 100 µM
- EC50 [9]: > 20 µM

- EC50 [1]: > 540 µM
- EC50 [3]: > 140 µM
- EC50 [4]: > 140 µM
- EC50 [9]: > 540 µM
SMILES: Cc1ccc(CCc2cc3cn([C@H]4C[C@H](O)[C@@H](CO)O4)c(=O)nc3o2)cc1
- CC50 at 72 h [7]: > 540 µM
- MCC at 72 h [8]: 540 µM

SMILES: O=c1nc2oc(C#Cc3ccccc3)cc2cn1[C@H]1C[C@H](O)[C@@H](CO)O1
- EC50 [1]: > 140 µM
- EC50 [2]: > 140 µM
- EC50 [3]: > 140 µM
- EC50 [4]: ≥ 140 µM
- EC50 [5]: 99 µM
- IC50 [6]: 493 µM
- CC50 at 72 h [7]: > 570 µM
- MCC at 72 h [8]: > 570 µM
- EC50 [9]: > 140 µM

SMILES: CCCCCc1ccc(-c2cc3cn([C@H]4C[C@H](O)[C@@H](CO)O4)c(=O)nc3o2)cc1 [CF1743]
- MCC at 72 h [8]: > 1.3 µM

SMILES: CCCCCc1ccc(-c2cc3cn([C@H]4C[C@H](O)[C@@H](CO)O4)c(=O)nc3o2)cn1
- EC50 [1]: > 20 µM
- EC50 [2]: > 20 µM
- EC50 [3]: > 20 µM
- EC50 [4]: 0.13 µM
- EC50 [5]: 0.09 µM
- IC50 [6]: 18 µM
- CC50 at 72 h [7]: > 50 µM
- MCC at 72 h [8]: 100 µM
- EC50 [9]: > 20 µM

SMILES: O=c1[nH]c(=O)n([C@H]2C[C@H](O)[C@@H](CO)O2)cc1/C=C/Br [BRIVUDINE]
- EC50 [2]: ≥ 130 µM
- EC50 [3]: ≥ 99 µM
- EC50 [4]: 0.01 µM
- EC50 [5]: 0.01 µM
- CC50 at 72 h [7]: > 150 µM
- MCC at 72 h [8]: > 150 µM

SMILES: CCCCCc1ccc(-c2cc3cn([C@H]4C[C@H](O)[C@@H](CO)O4)c(=O)nc3o2)nc1
- EC50 [1]: > 100 µM
- EC50 [2]: > 100 µM
- EC50 [3]: > 100 µM
- EC50 [4]: 0.07 µM
- IC50 [6]: 4.2 µM
- CC50 at 72 h [7]: > 50 µM
- MCC at 72 h [8]: > 100 µM
- EC50 [9]: > 100 µM

- EC50 [1]: 13 µM
- EC50 [3]: 71 µM
- EC50 [4]: 17 µM
- EC50 [5]: 19 µM
- EC50 [9]: 11 µM
SMILES: CCCCCc1ccc(C#Cc2cc3cn([C@H]4C[C@H](O)[C@@H](CO)O4)c(=O)nc3o2)cc1
- CC50 at 72 h [7]: 110 µM
- MCC at 72 h [8]: 470 µM

SMILES: CCCCCCCCC#Cc1cc2cn([C@H]3C[C@H](O)[C@@H](CO)O3)c(=O)nc2o1
- IC50 [6]: 217 µM

- EC50 [1]: 510 µM
- EC50 [3]: 36 µM
- EC50 [4]: 66 µM
- EC50 [5]: 41 µM
- EC50 [9]: > 130 µM
SMILES: Cc1ccc(C#Cc2cc3cn([C@H]4C[C@H](O)[C@@H](CO)O4)c(=O)nc3o2)cc1
- CC50 at 72 h [7]: 510 µM
- MCC at 72 h [8]: ≥ 510 µM

SMILES: Nc1nc2c(ncn2COCCO)c(=O)[nH]1 [ACYCLOVIR]
- CC50 at 72 h [7]: > 890 µM
- MCC at 72 h [8]: > 220 µM
